ChEMBL document CHEMBL1138270, “Antimycobacterial activities of novel 1-(cyclopropyl/tert-butyl/4-fluorophenyl)-1,4-dihydro- 6-nitro-4-oxo-7-(substituted secondary amino)-1,8-naphthyridine-3-carboxylic acid” (J Med Chem, 2007)
In brackets after ≈: the same amount, converted by molar mass.

What was measured:
[1] = test system: Mus musculus; experiment: Phototoxicity in Swiss Albino mouse assessed as ear thickness at 140 mg/kg, po after 4 hrs of irradiation; assay type: organism-based; parameters: dose 140 mg/kg, route oral; conditions: in vivo
Summary of the method: (§1)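 Female Swiss albino mice (~2 months, 20-25 g) were fasted ≥18 h and given 140 mg/kg orally by gavage; controls received 0.5% Na-CMC vehicle at 10 mL/kg. UVA started right after dosing, 4 h (~18 J/cm2). Ear thickness was measured before dosing and at 4, ~24, 48, 72 and 96 h, reported as mean of left and right ears ± SEM.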

[2] = test system: Mus musculus; experiment: Phototoxicity in UV light irradiated Swiss Albino mouse assessed as ear thickness at 140 mg/kg, po; assay type: organism-based; parameters: dose 140 mg/kg, route oral; conditions: in vivo; summary of the method: as §1
[3] = test system: Mus musculus; experiment: Phototoxicity in Swiss Albino mouse assessed as ear erythema at 140 mg/kg, po after 96 hrs of irradiation; assay type: organism-based; parameters: dose 140 mg/kg, route oral; conditions: in vivo
[4] = test system: Mus musculus; experiment: Phototoxicity in Swiss Albino mouse assessed as ear erythema at 140 mg/kg, po after 72 hrs of irradiation; assay type: organism-based; parameters: dose 140 mg/kg, route oral; conditions: in vivo
[5] = test system: Mycobacterium tuberculosis; experiment: Antimycobacterial activity against Mycobacterium tuberculosis H37Rv by agar dilution method; assay type: functional
Summary of the method: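 MIC was determined by agar dilution, in duplicate.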

[6] = test system: Mus musculus; experiment: Toxicity in C57BL/6 mouse at 500 mg/kg; assay type: organism-based; parameters: dose 500 mg/kg; conditions: in vivo
Summary of the method: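 Maximum tolerated dose study in female C57BL/6 mice: single escalating doses of 100, 300 and 500 mg/kg, 3 mice/dose.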

[7] = test system: Mus musculus; experiment: Phototoxicity in Swiss Albino mouse assessed as ear thickness at 140 mg/kg, po after 72 hrs of irradiation; assay type: organism-based; parameters: dose 140 mg/kg, route oral; conditions: in vivo; summary of the method: as §1
[8] = test system: Mus musculus; experiment: Phototoxicity in UV light irradiated Swiss Albino mouse assessed ear erythema at 140 mg/kg, po; assay type: organism-based; parameters: dose 140 mg/kg, route oral; conditions: in vivo
[9] = test system: Mus musculus; experiment: Phototoxicity in Swiss Albino mouse assessed as ear erythema at 140 mg/kg, po after 24 hrs of irradiation; assay type: organism-based; parameters: dose 140 mg/kg, route oral; conditions: in vivo
[10] = test system: Mycobacterium tuberculosis; experiment: Antimycobacterial activity against Mycobacterium tuberculosis ATCC 35801 infected CD1 mouse assessed as spleen bacterial count at 50 mg/kg, ip after 35 days post infection; assay type: functional; conditions: route intraperitoneal
Summary of the method: (§2)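 CD-1 mice were infected intravenously via the caudal vein with about 10⁷ viable M. tuberculosis ATCC 35801. Intraperitoneal treatment began 10 days after inoculation and ran for 10 days. At 35 days post-infection, spleens and right lungs were homogenized, serially diluted 10-fold and plated on 7H10 agar at 37 °C in ambient air for 4 weeks. Counts were compared with vehicle-treated controls and given as log CFU ± SEM.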

[11] = test system: Mycolicibacterium smegmatis; experiment: Antimicrobial activity against Mycobacterium smegmatis by agar dilution method; assay type: functional
Summary of the method: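 Agar dilution against M. smegmatis ATCC 14468; MIC determined in duplicate.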

[12] = test system: Vero; experiment: Cytotoxicity against Vero cells after 72 hrs by MTT assay; assay type: cell-based; conditions: Chlorocebus sabaeus
Summary of the method: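 Vero cells were exposed to serially diluted compound up to 62.5 µg/mL for 72 h. Viability was read by cellular conversion of MTT to formazan (CellTiter 96 non-radioactive proliferation assay), and IC50 was derived.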

[13] = test system: Mus musculus; experiment: Phototoxicity in Swiss Albino mouse assessed as ear thickness at 140 mg/kg, po after 24 hrs of irradiation; assay type: organism-based; parameters: dose 140 mg/kg, route oral; conditions: in vivo; summary of the method: as §1
[14] = test system: Mus musculus; experiment: Phototoxicity in Swiss Albino mouse assessed as ear erythema at 140 mg/kg, po after 48 hrs of irradiation; assay type: organism-based; parameters: dose 140 mg/kg, route oral; conditions: in vivo
[15] = Inhibition of Mycobacterium smegmatis DNA gyrase supercoiling activity; parameters: species or system Mycolicibacterium smegmatis
Summary of the method: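 Gyrase purified from M. smegmatis was preincubated with compound in DMSO (5% DMSO in reaction). 400 ng relaxed pUC18 was added in 35 mM Tris-HCl pH 7.5, 5 mM MgCl2, 25 mM K-glutamate, 2 mM spermidine, 2 mM ATP, BSA, tRNA and 5% glycerol, 1 h at 37 °C. Samples were heat-inactivated, run on 1% agarose in TAE, and ethidium-stained; IC50 was derived.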

[16] = test system: Mycobacterium tuberculosis; experiment: Antimycobacterial activity against Mycobacterium tuberculosis ATCC 35801 infected CD1 mouse assessed as lung bacterial count at 50 mg/kg, ip after 35 days post infection; assay type: functional; conditions: route intraperitoneal; summary of the method: as §2
[17] = test system: Mus musculus; experiment: Phototoxicity in Swiss Albino mouse assessed as ear thickness at 140 mg/kg, po after 48 hrs of irradiation; assay type: organism-based; parameters: dose 140 mg/kg, route oral; conditions: in vivo; summary of the method: as §1
[18] = test system: Mus musculus; experiment: Phototoxicity in Swiss Albino mouse assessed as ear thickness at 140 mg/kg, po after 96 hrs of irradiation; assay type: organism-based; parameters: dose 140 mg/kg, route oral; conditions: in vivo; summary of the method: as §1
[19] = test system: Mus musculus; experiment: Phototoxicity in Swiss Albino mouse assessed as ear erythema at 140 mg/kg, po after 4 hrs of irradiation; assay type: organism-based; parameters: dose 140 mg/kg, route oral; conditions: in vivo

| Structure (SMILES) | Activity [1] | Activity [2] | Activity [3] | Activity [4] | MIC [5] | Activity [6] | Activity [7] | Activity [8] | Activity [9] | Log10 cfu [10] | MIC [11] | IC50 [12] | Activity [13] | Activity [14] | IC50 [15] | Log10 cfu [16] | Activity [17] | Activity [18] | Activity [19] |
| --- | --- | --- | --- | --- | --- | --- | --- | --- | --- | --- | --- | --- | --- | --- | --- | --- | --- | --- | --- |
| CC1(C)COCN1c1nc2c(cc1[N+](=O)[O-])c(=O)c(C(=O)O)cn2C(C)(C)C | 0.28 mm | 0.24 mm | Toxic | Toxic | 0.1 µM (≈ 0.039 µg/mL) | Non-toxic | 0.3 mm | Non-toxic | Non-toxic | 5.13 | 3.99 µM (≈ 1.56 µg/mL) | > 160 µM | 0.26 mm | Toxic | 256 µM | 5.6 | 0.29 mm | 0.3 mm | Non-toxic |
| O=C(O)c1cn(-c2ccc(F)cc2)c2nc(N3CCN(C(c4ccccc4)c4ccc(Cl)cc4)CC3)c([N+](=O)[O-])cc2c1=O (configuration not stated) | – | – | – | – | 1.27 µM (≈ 0.78 µg/mL) | – | – | – | – | – | 5.09 µM (≈ 3.13 µg/mL) | 102 µM | – | – | – | – | – | – | – |
| CC(C)(C)n1cc(C(=O)O)c(=O)c2cc([N+](=O)[O-])c(N3CCN(C(c4ccccc4)c4ccc(Cl)cc4)CC3)nc21 (configuration not stated) | – | – | – | – | 1.35 µM (≈ 0.778 µg/mL) | – | – | – | – | – | 174 µM (≈ 100 µg/mL) | > 108 µM | – | – | – | – | – | – | – |
| CC(C)(C)n1cc(C(=O)O)c(=O)c2cc([N+](=O)[O-])c(N3CCC4(CC3)OCCO4)nc21 | – | – | – | – | 0.9 µM (≈ 0.389 µg/mL) | – | – | – | – | – | 3.61 µM (≈ 1.56 µg/mL) | 144 µM | – | – | 92.5 µM | – | – | – | – |
| O=C(O)c1cn(-c2ccc(F)cc2)c2nc(N3CCSCC3)c([N+](=O)[O-])cc2c1=O | 0.27 mm | 0.25 mm | Non-toxic | Non-toxic | 0.44 µM (≈ 0.189 µg/mL) | – | 0.29 mm | Non-toxic | Non-toxic | – | 1.81 µM (≈ 0.779 µg/mL) | 72.6 µM | 0.26 mm | Non-toxic | > 232 µM | – | 0.26 mm | 0.29 mm | Non-toxic |
| CC(C)(C)n1cc(C(=O)O)c(=O)c2cc([N+](=O)[O-])c(N3CCSCC3)nc21 | 0.28 mm | 0.27 mm | Non-toxic | Non-toxic | 0.99 µM (≈ 0.389 µg/mL) | – | 0.3 mm | Non-toxic | Non-toxic | – | 1.99 µM (≈ 0.781 µg/mL) | 79.6 µM | 0.28 mm | Non-toxic | 102 µM | – | 0.29 mm | 0.32 mm | Non-toxic |
| CN1CCN(c2nc3c(cc2[N+](=O)[O-])c(=O)c(C(=O)O)cn3-c2ccc(F)cc2)CC1c1ccccc1 (configuration not stated) | – | – | – | – | 0.77 µM (≈ 0.388 µg/mL) | – | – | – | – | – | 3.09 µM (≈ 1.56 µg/mL) | 124 µM | – | – | 99.3 µM | – | – | – | – |
| O=C(O)c1cn(C2CC2)c2nc(N3CCN(C(=O)c4ccco4)CC3)c([N+](=O)[O-])cc2c1=O | – | – | – | – | 6.9 µM (≈ 3.13 µg/mL) | – | – | – | – | – | 27.6 µM (≈ 12.5 µg/mL) | 68.9 µM | – | – | – | – | – | – | – |
| CC(C)(C)n1cc(C(=O)O)c(=O)c2cc([N+](=O)[O-])c(N3CCN(C(=O)c4ccco4)CC3)nc21 | – | – | – | – | 3.32 µM (≈ 1.56 µg/mL) | – | – | – | – | – | 6.67 µM (≈ 3.13 µg/mL) | 133 µM | – | – | – | – | – | – | – |
| O=C(O)c1cn(C2CC2)c2nc(N3CCN(Cc4ccc5c(c4)OCO5)CC3)c([N+](=O)[O-])cc2c1=O | – | – | – | – | 3.16 µM (≈ 1.56 µg/mL) | – | – | – | – | – | 25.3 µM (≈ 12.5 µg/mL) | 127 µM | – | – | – | – | – | – | – |
| COc1ccc(CC2C3=C(CCCC3)CCN2c2nc3c(cc2[N+](=O)[O-])c(=O)c(C(=O)O)cn3C2CC2)cc1 (configuration not stated) | 0.34 mm | 0.33 mm | Non-toxic | Non-toxic | 5.89 µM (≈ 3.13 µg/mL) | – | 0.36 mm | Non-toxic | Non-toxic | – | 1.47 µM (≈ 0.78 µg/mL) | 118 µM | 0.34 mm | – | 56.5 µM | – | 0.38 mm | 0.33 mm | Non-toxic |
| CC1CN(c2nc3c(cc2[N+](=O)[O-])c(=O)c(C(=O)O)cn3-c2ccc(F)cc2)CC(C)O1 (configuration not stated) | 0.25 mm | 0.26 mm | Non-toxic | Non-toxic | 0.43 µM (≈ 0.19 µg/mL) | – | 0.3 mm | Non-toxic | Non-toxic | – | 1.79 µM (≈ 0.792 µg/mL) | 141 µM | 0.28 mm | Non-toxic | 226 µM | – | 0.27 mm | 0.3 mm | Non-toxic |
| O=C(O)c1cn2c(n1)CN(c1nc3c(cc1[N+](=O)[O-])c(=O)c(C(=O)O)cn3-c1ccc(F)cc1)CC2 | 0.32 mm | 0.27 mm | Non-toxic | Non-toxic | 0.38 µM (≈ 0.188 µg/mL) | – | 0.33 mm | Non-toxic | Toxic | – | 1.58 µM (≈ 0.781 µg/mL) | > 126 µM | 0.33 mm | Non-toxic | > 202 µM | – | 0.32 mm | 0.33 mm | Toxic |
| O=C(O)c1cn(-c2ccc(F)cc2)c2nc(N3CCN(C(=O)c4ccco4)CC3)c([N+](=O)[O-])cc2c1=O | – | – | – | – | 3.07 µM (≈ 1.56 µg/mL) | – | – | – | – | – | 24.6 µM (≈ 12.5 µg/mL) | 123 µM | – | – | – | – | – | – | – |
| O=C(O)c1cn(C2CC2)c2cc(N3CCNCC3)c(F)cc2c1=O [CIPROFLOXACIN] | – | – | – | – | – | – | – | – | – | – | – | – | – | – | 15.1 µM | – | – | – | – |
| COc1c(N2CCNC(C)C2)c(F)cc2c(=O)c(C(=O)O)cn(C3CC3)c12 (configuration not stated) [GATIFLOXACIN] | – | – | – | – | 1.04 µM (≈ 0.39 µg/mL) | – | – | – | – | 6.92 | 2.08 µM (≈ 0.781 µg/mL) | > 155 µM | – | – | – | 6.02 | – | – | – |
| CCn1cc(C(=O)O)c(=O)c2cc(F)c(N3CCNC(C)C3)c(F)c21 (configuration not stated) [LOMEFLOXACIN] | 0.4 mm | 0.31 mm | Toxic | Toxic | – | – | 0.64 mm | Toxic | Toxic | – | – | – | 0.48 mm | Toxic | – | – | 0.53 mm | 0.6 mm | Toxic |
